# Results: ChEMBL document CHEMBL1154191, “Evaluation of spirocyclic 3-(3-fluoropropyl)-2-benzofurans as sigma1 receptor ligands for neuroimaging with positron emission tomography” (J Med Chem, 2009)
# Columns and labels:
# Liver [1] = assay: Biodistribution in CD1 mouse liver assessed per gram of wet tissue at 400 to 600 kBq, iv after 60 mins post-injection by gamma counting; assay type: ADME, organism-based; details: in vivo, 1 h
# In short: (§1)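 Female CD-1 mice (~8-12 weeks, 20-28 g), habituated ≥48 h and fasted 24 h with water available. The [18F] tracer (>150 GBq/μmol at end of synthesis) was given in 200 μL saline into the tail vein of conscious animals. At each time point, n=4-5, mice were anaesthetised, blood and urine sampled, then killed by cervical dislocation. Organs were weighed and γ-counted, and values calculated as % ID/g wet tissue.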
# Liver [2] = assay: Biodistribution in CD1 mouse liver assessed per gram of wet tissue at 400 to 600 kBq, iv after 30 mins post-injection by gamma counting; assay type: ADME, organism-based; details: in vivo, 0.5 h; in short: as §1
# [3] = Drug uptake in CD1 mouse adrenal gland at 400 to 600 kBq, iv after 120 mins post-injection by gamma counting relative to initial uptake; assay type: ADME, organism-based; details: in vivo, 2 h
# In short: (§2)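 Organ % ID/g was measured by γ-counting after tail-vein injection of 400-600 kBq [18F] tracer in saline to fasted female CD-1 mice (n=4-5 per time). The 120 min pi value is expressed relative to the initial (5 min pi) uptake.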
# [4] = N-octanol-phosphate buffer distribution coefficient, log D in three buffered solution by shake flask method; assay type: physicochemical
# In short: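 [18F]-labelled tracer partitioned between n-octanol and Sorensen's phosphate buffer (50 mM, pH 7.2), Dulbecco's PBS (pH 7.2) or TRIS-HCl (30 mM, pH 7.2). Conventional shake-flask method, multiple distribution in duplicates, n = 50 in total.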
# Brain [5] = assay: Biodistribution in CD1 mouse brain assessed per gram of wet tissue at 400 to 600 kBq, iv after 5 mins post-injection by gamma counting; assay type: ADME, organism-based; details: in vivo
# In short: (§3)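 Female CD-1 mice (~8-12 weeks, 20-28 g) were fasted 24 h with free water. Conscious mice got 400-600 kBq [¹⁸F] tracer in saline by tail vein. At 5, 30, 60 or 120 min (n=4-5 per time) they were anesthetized, blood and urine sampled, then killed by cervical dislocation. Organs were weighed and γ-counted, giving % ID/g wet tissue.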
# Brain [6] = assay: Biodistribution in CD1 mouse brain assessed per gram of wet tissue at 400 to 600 kBq, iv after 60 mins post-injection by gamma counting; assay type: ADME, organism-based; details: in vivo, 1 h; in short: as §3
# Lung [7] = assay: Biodistribution in CD1 mouse lung assessed per gram of wet tissue at 400 to 600 kBq, iv after 120 mins post-injection by gamma counting; assay type: ADME, organism-based; details: in vivo, 2 h; in short: as §1
# [8] = Biodistribution in CD1 mouse urine assessed as per gram of wet bladder at 400 to 600 kBq, iv after 5 mins post-injection by gamma counting; assay type: ADME, organism-based; details: in vivo; in short: as §1
# [9] = Biodistribution in CD1 mouse gonad assessed per gram of wet tissue at 400 to 600 kBq, iv after 60 mins post-injection by gamma counting; assay type: ADME, organism-based; details: in vivo, 1 h; in short: as §3
# Spleen = assay: Biodistribution in CD1 mouse spleen assessed per gram of wet tissue at 400 to 600 kBq, iv after 30 mins post-injection by gamma counting; assay type: ADME, organism-based; details: in vivo, 0.5 h; in short: as §1
# Brain [10] = assay: Biodistribution in CD1 mouse brain assessed per gram of wet tissue at 400 to 600 kBq, iv after 30 mins post-injection by gamma counting; assay type: ADME, organism-based; details: in vivo, 0.5 h; in short: as §3
# [11] = Biodistribution in CD1 mouse urine assessed as per gram of wet bladder at 400 to 600 kBq, iv after 60 mins post-injection by gamma counting; assay type: ADME, organism-based; details: in vivo, 1 h; in short: as §1
# Stomach = assay: Biodistribution in CD1 mouse stomach assessed per gram of wet tissue at 400 to 600 kBq, iv after 60 mins post-injection by gamma counting in presence of 1 mg/kg, ip sigma 1/sigma 2 receptor antagonist haloperidol treated before compound addition; assay type: organism-based; design: route intravenous; details: in vivo, 1 h
# In short: (§4)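 They were killed at 60 min pi, and organs were weighed and γ-counted as % ID/g wet tissue. Comparison with controls used Student's t test (independent, two-tailed).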
# Lung [12] = assay: Biodistribution in CD1 mouse lung assessed per gram of wet tissue at 400 to 600 kBq, iv after 60 mins post-injection by gamma counting; assay type: ADME, organism-based; details: in vivo, 1 h; in short: as §1
# Pancreas [13] = assay: Biodistribution in CD1 mouse pancreas assessed per gram of wet tissue at 400 to 600 kBq, iv after 60 mins post-injection by gamma counting in presence of 1 mg/kg, ip sigma 1/sigma 2 receptor antagonist haloperidol treated before compound addition; assay type: organism-based; design: route intravenous; details: in vivo, 1 h; in short: as §4
# Blood = assay: Biodistribution in CD1 mouse blood assessed per gram of wet tissue at 400 to 600 kBq, iv after 60 mins post-injection by gamma counting; assay type: ADME, organism-based; details: in vivo, 1 h; in short: as §3
# Kidney [14] = assay: Biodistribution in CD1 mouse kidney assessed per gram of wet tissue at 400 to 600 kBq, iv after 5 mins post-injection by gamma counting; assay type: ADME, organism-based; details: in vivo; in short: as §3
# Mus musculus = assay: Plasma concentration in CD1 mouse assessed per gram of wet tissue at 400 to 600 kBq, iv after 30 mins post-injection by gamma counting; assay type: ADME, organism-based; details: in vivo, 0.5 h
# In short: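 Female CD-1 mice (~8-12 weeks, 20-28 g), fasted 24 h with free access to water. 400-600 kBq [18F] tracer in 200 μL saline given by tail vein to conscious mice. At 5, 30, 60 or 120 min pi (n=4-5 per time) mice anaesthetised, blood taken, then euthanised. Samples weighed, γ-counted, %ID/g wet tissue calculated.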
# Kidney [15] = assay: Biodistribution in CD1 mouse kidney assessed per gram of wet tissue at 400 to 600 kBq, iv after 120 mins post-injection by gamma counting; assay type: ADME, organism-based; details: in vivo, 2 h; in short: as §3
# [16] = Biodistribution in CD1 mouse thymus assessed per gram of wet tissue at 400 to 600 kBq, iv after 60 mins post-injection by gamma counting; assay type: ADME, organism-based; details: in vivo, 1 h; in short: as §1
# [17] = Biodistribution in CD1 mouse thymus assessed per gram of wet tissue at 400 to 600 kBq, iv after 60 mins post-injection by gamma counting in presence of 1 mg/kg, ip sigma 1/sigma 2 receptor antagonist haloperidol treated before compound addition; assay type: organism-based; design: route intravenous; details: in vivo, 1 h; in short: as §4
# [18] = Biodistribution in CD1 mouse thymus assessed per gram of wet tissue at 400 to 600 kBq, iv after 120 mins post-injection by gamma counting; assay type: ADME, organism-based; details: in vivo, 2 h; in short: as §1
# [19] = Biodistribution in CD1 mouse urine assessed per gram of wet bladder at 400 to 600 kBq, iv after 60 mins post-injection by gamma counting in presence of 1 mg/kg, ip sigma 1/sigma 2 receptor antagonist haloperidol treated before compound addition; assay type: organism-based; design: route intravenous; details: in vivo, 1 h; in short: as §4
# Pancreas [20] = assay: Biodistribution in CD1 mouse pancreas assessed per gram of wet tissue at 400 to 600 kBq, iv after 60 mins post-injection by gamma counting; assay type: ADME, organism-based; details: in vivo, 1 h; in short: as §1
# [21] = Metabolic stability in CD1 mouse urine assessed as formation of hydrophilic and lipophilioc radiometabolite at 200 to 300 MBq, iv after 45 mins post-injection by radio-HPLC and radio-TLC; assay type: ADME, organism-based; details: in vivo, 0.75 h
# [22] = Drug uptake in CD1 mouse thymus at 400 to 600 kBq, iv after 120 mins post-injection by gamma counting relative to initial uptake; assay type: ADME, organism-based; details: in vivo, 2 h; in short: as §2
# Pancreas [23] = assay: Biodistribution in CD1 mouse pancreas assessed per gram of wet tissue at 400 to 600 kBq, iv after 5 mins post-injection by gamma counting; assay type: ADME, organism-based; details: in vivo; in short: as §1
# Cerebellum = assay: Biodistribution in CD1 mouse cerebellum assessed per gram of wet tissue at 400 to 600 kBq, iv after 120 mins post-injection by gamma counting; assay type: ADME, organism-based; details: in vivo, 2 h; in short: as §3
smiles,measurement,setting,value
[18F]CCCC1OC2(CCN(Cc3ccccc3)CC2)c2ccccc21 (stereo not drawn),Drug uptake,Liver [1],3.24 %ID
same,Drug uptake,Liver [2],4.28 %ID
same,Drug uptake,[3],> 70%
same,logD,[4],3.03
same,Drug uptake,Brain [5],3.66 %ID
same,Drug uptake,Brain [6],2.27 %ID
same,Drug uptake,Lung [7],3.37 %ID
same,Drug uptake,[8],2.89 %ID
same,Drug uptake,[9],4.22 %ID
same,Drug uptake,Spleen,5.86 %ID
same,Drug uptake,Brain [10],3.18 %ID
same,Drug uptake,[11],7.84 %ID
same,Drug uptake,Stomach,5.88 %ID
same,Drug uptake,Lung [12],4.64 %ID
same,Drug uptake,Pancreas [13],3.05 %ID
same,Drug uptake,Blood,0.37 %ID
same,Drug uptake,Kidney [14],12.1 %ID
same,Drug uptake,Mus musculus,0.96 %ID
same,Drug uptake,Kidney [15],3.68 %ID
same,Drug uptake,[16],2.87 %ID
same,Drug uptake,[17],2.36 %ID
same,Drug uptake,[18],2.86 %ID
same,Drug uptake,[19],22.5 %ID
same,Drug uptake,Pancreas [20],8.92 %ID
same,Activity,[21],98%
same,Drug uptake,[22],> 70%
same,Drug uptake,Pancreas [23],8.76 %ID
same,Drug uptake,Cerebellum,2.41 %ID
